From ChEMBL document CHEMBL1140136, “Structural modifications of N-(1,2,3,4-tetrahydronaphthalen-1-yl)-4-aryl-1-piperazinehexanamides: influence on lipophilicity and 5-HT7 receptor activity. Part III” (J Med Chem, 2008)
The source made the active and inactive calls. The rule behind the calls is not given here.

Columns and labels:
[1] = target: D(2) dopamine receptor (Homo sapiens, UniProt P14416); assay: Displacement of [3H]spiroperidol from human cloned dopamine D2L receptor expressed in rat C6 cells; format: cell-based
D(2) dopamine receptor, sequence (P14416 whole entry): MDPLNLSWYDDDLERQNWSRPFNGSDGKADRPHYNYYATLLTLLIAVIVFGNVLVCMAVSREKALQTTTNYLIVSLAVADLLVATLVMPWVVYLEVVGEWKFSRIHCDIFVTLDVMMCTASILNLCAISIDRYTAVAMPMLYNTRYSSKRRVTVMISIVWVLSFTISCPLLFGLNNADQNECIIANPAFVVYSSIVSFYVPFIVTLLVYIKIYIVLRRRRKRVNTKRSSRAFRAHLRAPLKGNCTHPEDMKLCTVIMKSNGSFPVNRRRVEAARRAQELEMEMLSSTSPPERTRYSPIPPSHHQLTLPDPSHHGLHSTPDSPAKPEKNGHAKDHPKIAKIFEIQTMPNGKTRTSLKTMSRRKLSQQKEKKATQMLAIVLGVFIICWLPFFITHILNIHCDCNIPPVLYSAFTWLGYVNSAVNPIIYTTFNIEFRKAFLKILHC

[2] = target: 5-hydroxytryptamine receptor 7 (Rattus norvegicus, UniProt P32305); assay: Displacement of [3H]LSD from rat cloned 5HT7 receptor expressed in HEK293 cells; format: cell-based
5-hydroxytryptamine receptor 7 (Rattus norvegicus, UniProt P32305), sequence (P32305 whole entry): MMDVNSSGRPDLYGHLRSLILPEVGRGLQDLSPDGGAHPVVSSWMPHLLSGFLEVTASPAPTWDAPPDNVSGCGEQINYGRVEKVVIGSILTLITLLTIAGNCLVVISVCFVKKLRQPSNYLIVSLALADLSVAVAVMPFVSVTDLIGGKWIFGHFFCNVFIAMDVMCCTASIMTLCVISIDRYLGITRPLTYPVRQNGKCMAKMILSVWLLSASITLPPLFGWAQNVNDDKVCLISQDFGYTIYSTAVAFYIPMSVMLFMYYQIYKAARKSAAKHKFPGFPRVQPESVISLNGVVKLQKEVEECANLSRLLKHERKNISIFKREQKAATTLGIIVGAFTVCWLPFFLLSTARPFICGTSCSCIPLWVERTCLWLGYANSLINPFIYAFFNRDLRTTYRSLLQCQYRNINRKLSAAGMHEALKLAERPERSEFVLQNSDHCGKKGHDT
Procedure, shortened: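 Rat recombinant 5-HT7 membranes (30 µg) from HEK-293 cells, with 2.5 nM [3H]-LSD and 6-9 compound concentrations. Incubated 60 min at 37 °C in 50 mM Tris, 10 mM MgCl2, 0.5 mM EDTA, pH 7.4, then filtered. Nonspecific binding with 10 µM 5-CT. Ki via Cheng-Prusoff; three experiments in triplicate.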

[3] = target: T1, 5-hydroxytryptamine receptor 1A (Homo sapiens, UniProt P08908); assay: Displacement of [3H]8-OH-DPAT from human cloned 5HT1A receptor expressed in HEK293 cells; format: cell-based
T1 sequence (P08908 whole entry): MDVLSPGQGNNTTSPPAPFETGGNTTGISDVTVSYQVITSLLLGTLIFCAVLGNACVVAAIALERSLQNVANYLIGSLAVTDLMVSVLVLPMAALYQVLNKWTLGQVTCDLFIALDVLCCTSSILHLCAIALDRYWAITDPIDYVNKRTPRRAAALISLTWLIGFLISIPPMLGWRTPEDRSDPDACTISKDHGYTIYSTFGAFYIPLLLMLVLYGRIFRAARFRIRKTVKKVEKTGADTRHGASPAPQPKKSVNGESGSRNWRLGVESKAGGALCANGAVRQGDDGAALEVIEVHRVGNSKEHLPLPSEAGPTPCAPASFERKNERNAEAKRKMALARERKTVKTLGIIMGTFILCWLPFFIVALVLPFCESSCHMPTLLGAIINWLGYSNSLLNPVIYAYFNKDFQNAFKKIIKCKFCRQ
Procedure, shortened: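 Membranes (40 µg) from HEK-293 cells stably expressing human 5-HT1A, with 1.0 nM [3H]-8-OH-DPAT and compound (0.1 nM-10 µM). Incubated 120 min at 37 °C in 50 mM Tris-HCl pH 7.4, 5 mM MgSO4, then filtered. Nonspecific binding with 10 µM 5-HT. Ki by nonlinear fit and Cheng-Prusoff; three experiments in triplicate.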

[4] = target: T2, 5-hydroxytryptamine receptor 7 (Cavia porcellus, UniProt P50407); assay: Agonist activity at 5HT7 receptor assessed as relaxation of substance P-induced Dunkin-Hartley guinea pig ileum contraction; format: functional, tissue-based
T2 sequence (P50407 whole entry): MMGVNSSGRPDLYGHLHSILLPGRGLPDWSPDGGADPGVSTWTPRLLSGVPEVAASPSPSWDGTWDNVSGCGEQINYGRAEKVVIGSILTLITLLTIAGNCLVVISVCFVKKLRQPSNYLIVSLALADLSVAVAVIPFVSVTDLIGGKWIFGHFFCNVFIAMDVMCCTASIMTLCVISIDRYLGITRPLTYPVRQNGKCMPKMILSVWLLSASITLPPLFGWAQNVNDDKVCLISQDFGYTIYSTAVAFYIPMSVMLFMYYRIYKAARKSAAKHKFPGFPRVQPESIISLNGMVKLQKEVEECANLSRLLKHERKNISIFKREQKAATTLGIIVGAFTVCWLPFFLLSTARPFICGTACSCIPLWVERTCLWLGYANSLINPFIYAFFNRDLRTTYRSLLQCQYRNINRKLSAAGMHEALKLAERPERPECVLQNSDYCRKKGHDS
Procedure, shortened: (§1)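 Male Dunkin-Hartley guinea pigs (300-350 g); 3 cm proximal ileum segments were held under 1.0 g tension in Krebs-Henseleit at 37 °C, gassed with 95% O2/5% CO2. The bath contained 1 µM atropine, ketanserin and pyrilamine. Compound (0.001-10 µM) or the 5-CT reference was added 5 min before 100 nM substance P, giving noncumulative curves. Read-out was % reduction of contraction height; EC50 by nonlinear fitting.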

[5] = Selectivity for rat cloned 5HT7 over human cloned 5HT1A
[6] = Selectivity for rat cloned 5HT7 over human cloned dopamine D2
[7] = target: 5-hydroxytryptamine receptor 7 (Cavia porcellus) (UniProt P50407); assay: Agonist activity at 5HT7 receptor assessed as relaxation of substance P-induced Dunkin-Hartley guinea pig ileum contraction relative to 5-carboxamidotryptamine; format: functional, tissue-based; set-up: scale not given: the % may be the effect or the level left; procedure, shortened: as §1
5-hydroxytryptamine receptor 7 (Cavia porcellus), sequence (P50407 whole entry): as above

[8] = target: T2, 5-hydroxytryptamine receptor 7; assay: Antagonist activity at 5HT7 receptor assessed as inhibition of 4-(2-Diphenyl)-N-(4-pyridinylmethyl)-1-piperazinehexanamide mediated relaxation of substance P-induced Dunkin-Hartley guinea pig ileum contraction; format: functional, tissue-based; conditions: read-out: pA2 (converted)
Procedure, shortened: (§2)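 Male Dunkin-Hartley guinea pigs (300-350 g); whole proximal ileal segments (~3 cm) held under 1.0 g tension in Krebs-Henseleit, 95% O2/5% CO2, 37 °C. Bath contained 1 µM atropine, ketanserin and pyrilamine. Contraction evoked by 100 nM substance P; agonist added 5 min before; selective 5-HT7 antagonist at 0.1-3 µM; isometric tension relaxation, noncumulative curves.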

[9] = target: T2, 5-hydroxytryptamine receptor 7; assay: Antagonist activity at 5HT7 receptor assessed as inhibition of N-(4-Cyanophenylmethyl)-4-(2-diphenyl)-1-piperazinehexanamide mediated relaxation of substance P-induced Dunkin-Hartley guinea pig ileum contraction; format: functional, tissue-based; conditions: read-out: pA2 (converted); procedure, shortened: as §2
[10] = target: T2, 5-hydroxytryptamine receptor 7; assay: Antagonist activity at 5HT7 receptor assessed as inhibition of 2-[6-[4-(2-Diphenyl)-1-piperazinyl]-1-oxohexyl]-1,2,3,4-tetrahydroisoquinoline mediated relaxation of substance P-induced Dunkin-Hartley guinea pig ileum contraction; format: functional, tissue-based; conditions: read-out: pA2 (converted); procedure, shortened: as §2
[11] = Elimination half life in CD1 albino mouse brain at 10 mg/kg, ip; format: ADME, organism-based; set-up: dose 10 mg/kg, route intraperitoneal; conditions: read-out: beta t1/2
Procedure, shortened: (§3)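 Male CD1 albino mice (25-30 g), 10 mg/kg i.p., 3 mice per time point. Brains were removed, blotted, frozen, homogenized in water (1 g/10 mL) and extracted twice with hexane/isoamyl alcohol. Parent and 1-arylpiperazine metabolite were measured by RP-HPLC-UV at 230 nm. LLOQ about 0.1 µg/g; no residual-blood correction. Cmax read directly, AUC by linear trapezoidal rule, t1/2 by noncompartmental analysis.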

[12] = tested on: Mus musculus; assay: Volume of distribution in CD1 albino mouse plasma at 10 mg/kg, ip; conditions: in vivo
[13] = species: Mus musculus; assay: Ratio of plasma AUC to brain AUC in CD1 albino mouse; format: ADME, organism-based; conditions: in vivo
Procedure, shortened: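 Male CD1 mice (25-30 g) were dosed at 10 mg/kg ip, 3 per time point. Trunk blood plasma and brain homogenate were extracted with hexane/isoamyl alcohol and analysed by RP-HPLC-UV at 230 nm. Quantification limit was ~0.1 µg/mL or µg/g. AUC was calculated by the linear trapezoidal rule, noncompartmental, extrapolated to infinity where possible.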

[14] = Cmax in CD1 albino mouse plasma at 10 mg/kg, ip after 30 mins; format: ADME, organism-based; set-up: dose 10 mg/kg, route intraperitoneal
Procedure, shortened: (§4)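 Male CD1 mice (25-30 g) received 10 mg/kg ip, with 3 mice per time point. Heparinized trunk blood gave plasma; brain was homogenized in water (1 g/10 mL). Samples were extracted with hexane/isoamyl alcohol and assayed by RP-HPLC-UV at 230 nm with an internal standard. Quantification limits were 0.1 µg/mL plasma and 0.1 µg/g brain. Cmax and its time were read from the data.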

[15] = Cmax in CD1 albino mouse brain at 10 mg/kg, ip after 30 mins; format: ADME, organism-based; set-up: dose 10 mg/kg, route intraperitoneal; procedure, shortened: as §4
[16] = Elimination half life in CD1 albino mouse plasma at 10 mg/kg, ip; conditions: read-out: beta t1/2
[17] = target: 5-hydroxytryptamine receptor 7 (Cavia porcellus) (UniProt P50407); assay: Agonist activity at 5HT7 receptor assessed as relaxation of substance P-induced Dunkin-Hartley guinea pig ileum contraction at 2 mM; format: functional, tissue-based
Procedure, shortened: (§5)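 Guinea pig ileum was contracted by 100 nM substance P in Krebs-Henseleit with atropine, ketanserin and pyrilamine (1 µM each). Agonist tests were repeated after 5-HT7 desensitization: 60 min equilibration with 3 µM 5-CT, bath changed every 15 min. Relaxation was scored at single test concentrations as % reduction in contraction height.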

[18] = target: 5-hydroxytryptamine receptor 7 (Rattus norvegicus) (UniProt P32305); assay: Displacement of [3H]LSD from rat cloned 5HT7 receptor expressed in HEK293 cells at […]; format: cell-based
5-hydroxytryptamine receptor 7 (Rattus norvegicus), sequence (P32305 whole entry): as the sequence (P32305 whole entry) above

[19] = target: 5-hydroxytryptamine receptor 7 (Cavia porcellus) (UniProt P50407); assay: Agonist activity at 5HT7 receptor assessed as relaxation of substance P-induced Dunkin-Hartley guinea pig ileum contraction at 3 mM; format: functional, tissue-based; procedure, shortened: as §5
[20] = target: 5-hydroxytryptamine receptor 7 (Cavia porcellus) (UniProt P50407); assay: Agonist activity at 5HT7 receptor assessed as relaxation of substance P-induced Dunkin-Hartley guinea pig ileum contraction at 1 mM; format: functional, tissue-based; procedure, shortened: as §5
[21] = Plasma concentration in CD1 albino mouse at 10 mg/kg, ip after 1 hr; format: ADME, organism-based; set-up: dose 10 mg/kg, route intraperitoneal; procedure, shortened: as §4
[22] = Cmax in CD1 albino mouse plasma at 10 mg/kg, ip after 15 mins
[23] = tested on: Mus musculus; assay: AUC in CD1 albino mouse brain at 10 mg/kg, ip; format: ADME, organism-based; set-up: dose 10 mg/kg, route intraperitoneal; conditions: in vivo; procedure, shortened: as §3
[24] = Cmax in CD1 albino mouse brain at 10 mg/kg, ip after 60 mins; format: ADME, organism-based; set-up: dose 10 mg/kg, route intraperitoneal; procedure, shortened: as §3
[25] = Cmax in CD1 albino mouse brain at 10 mg/kg, ip after 120 mins; format: ADME, organism-based; set-up: dose 10 mg/kg, route intraperitoneal; procedure, shortened: as §3

Structure (SMILES)	Ki [1]	Ki [2]	Ki [3]	also measured
O=C(CCCCCN1CCN(c2ccccc2-c2ccccc2)CC1)NCc1ccncc1	0.185 µM	0.00098 µM	0.07 µM	EC50 [4]: 0.31 µM; Selectivity ratio [5]: 25; Selectivity ratio [6]: 95; Activity [7]: 87%
CC1CCN(CC[C@H]2CCCN2S(=O)(=O)c2cccc(O)c2)CC1				Kb [8]: 0.011 µM; Kb [9]: 0.0204 µM; Kb [10]: 0.0158 µM
COc1ccccc1N1CCN(CCCCCC(=O)NCc2ccc(OS(C)(=O)=O)cc2)CC1	0.091 µM	0.071 µM	0.029 µM	
CC(C)c1ccccc1N1CCN(CCCCCC(=O)NCc2ccccc2)CC1	0.0092 µM	0.215 µM	0.139 µM	
CSc1ccccc1N1CCN(CCCCCC(=O)N2Cc3ccccc3C2)CC1	0.096 µM	0.042 µM	0.00107 µM	
O=C(CCCCCN1CCN(c2ccccc2-c2ccccc2)CC1)NCc1ccccc1	0.503 µM		0.161 µM	Activity [17]: Active; Activity [18]: 62%; EC50 [4]: 4.5 µM; Activity [19]: Active; Activity [20]: inactive
CSc1ccccc1N1CCN(CCCCCC(=O)NC2CCCc3ccccc32)CC1 (stereo not given)				half-life [11]: 0.333 h; concentration at 1 h [21]: < 0.1 µg/mL; Cmax [15]: 580 ng/g; Cmax [22]: 0.31 µg/mL
CC(C)c1ccccc1N1CCN(CCCCCC(=O)NCc2ccc(C#N)cc2)CC1	0.02 µM	0.0086 µM	0.053 µM	
CSc1ccccc1N1CCN(CCCCCC(=O)NCc2ccc(OS(C)(=O)=O)cc2)CC1	0.03 µM	0.148 µM	0.0103 µM	
CC(C)c1ccccc1N1CCN(CCCCCC(=O)NCc2ccc(OS(C)(=O)=O)cc2)CC1	0.0078 µM	0.076 µM	0.057 µM	
CSc1ccccc1N1CCNCC1				half-life [11]: 1 h; AUC [23]: 85 µg/min/mL; Cmax [24]: 500 ng/g
CSc1ccccc1N1CCN(CCCCCC(=O)NCc2ccc(C#N)cc2)CC1	0.0053 µM	0.009 µM	0.094 µM	
O=C(CCCCCN1CCN(c2ccccc2-c2ccccc2)CC1)N1Cc2ccccc2C1	0.093 µM	0.0083 µM	0.124 µM	
c1ccc(-c2ccccc2N2CCNCC2)cc1				half-life [11]: 1.45 h; Cmax [25]: 410 ng/g; AUC [23]: 94 µg/min/mL
CC(C)c1ccccc1N1CCN(CCCCCC(=O)N2CCc3ccccc3C2)CC1	0.0013 µM	0.006 µM	0.0037 µM	
CSc1ccccc1N1CCN(CCCCCC(=O)NCc2ccncc2)CC1	0.064 µM	0.0348 µM	0.0082 µM	
NCCc1c[nH]c2ccc(C(N)=O)cc12				Activity [7]: 100%
CSc1ccccc1N1CCN(CCCCCC(=O)NCc2ccccc2)CC1	0.033 µM	0.022 µM	0.012 µM	

Second part, led by results:

Ki [1]	Ki [2]	Ki [3]	Structure (SMILES)	also measured
0.022 µM	0.031 µM	0.04 µM	COc1ccccc1N1CCN(CCCCCC(=O)N2CCc3ccccc3C2)CC1	
0.362 µM	0.00381 µM	0.095 µM	O=C(CCCCCN1CCN(c2ccccc2-c2ccccc2)CC1)N1CCc2ccccc2C1	EC50 [4]: 0.49 µM; Selectivity ratio [5]: 25; Selectivity ratio [6]: 95; Activity [7]: 89%
0.04 µM	0.0329 µM	0.00204 µM	CSc1ccccc1N1CCN(CCCCCC(=O)N2CCc3ccccc3C2)CC1	
0.73 µM	0.179 µM	0.0032 µM	COc1ccccc1N1CCN(CCCCCC(=O)N2Cc3ccccc3C2)CC1	
0.142 µM	0.00058 µM		N#Cc1ccc(CNC(=O)CCCCCN2CCN(c3ccccc3-c3ccccc3)CC2)cc1	half-life [11]: 1.15 h; EC50 [4]: 0.6 µM; Vd [12]: 11 L/kg; Ratio AUC [13]: 0.7; Activity [7]: 82%; Cmax [14]: 0.76 µg/mL; Cmax [15]: 540 ng/g; half-life [16]: 1.08 h
0.226 µM	0.224 µM	0.013 µM	COc1ccccc1N1CCN(CCCCCC(=O)NCc2ccccc2)CC1	
0.311 µM	0.296 µM	0.043 µM	COc1ccccc1N1CCN(CCCCCC(=O)NCc2ccc(C#N)cc2)CC1	
0.501 µM	0.389 µM	0.019 µM	COc1ccccc1N1CCN(CCCCCC(=O)NCc2ccncc2)CC1	
0.065 µM	0.054 µM	0.022 µM	CC(C)c1ccccc1N1CCN(CCCCCC(=O)N2Cc3ccccc3C2)CC1	
0.021 µM	0.0051 µM	0.325 µM	CC(C)c1ccccc1N1CCN(CCCCCC(=O)NCc2ccncc2)CC1	
0.723 µM	0.0057 µM	0.106 µM	CS(=O)(=O)Oc1ccc(CNC(=O)CCCCCN2CCN(c3ccccc3-c3ccccc3)CC2)cc1	
